Results on 16 compounds are retold here after ChEMBL document CHEMBL1122238, “Synthesis of analogues of pepstatin. Effect of structure in subsites P1', P2', and P2 on inhibition of porcine pepsin” (J Med Chem, 1983).

For assay [1], the target named is T1, Pepsin A (Sus scrofa, UniProt P00791). The experiment in a line: Tested for time independent inhibition constant against porcine pepsin. The method in brief: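 Pepsin (porcine) cleavage of Phe-Gly-His-Phe(NO2)-Phe-Ala-Phe-OMe (Km 4.0 × 10^-5 M), monitored by spectrophotometer. Reactions started with enzyme, giving linear steady-state initial velocities. Inhibitors were usually in 1% methanol v/v, or 10% if poorly soluble. IC50 came from inhibited versus uninhibited velocity and was converted to Ki by the Cha equation, Ki = (IC50 − Et/2)(1 + S/Km)^-1.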
T1 sequence (P00791 whole entry): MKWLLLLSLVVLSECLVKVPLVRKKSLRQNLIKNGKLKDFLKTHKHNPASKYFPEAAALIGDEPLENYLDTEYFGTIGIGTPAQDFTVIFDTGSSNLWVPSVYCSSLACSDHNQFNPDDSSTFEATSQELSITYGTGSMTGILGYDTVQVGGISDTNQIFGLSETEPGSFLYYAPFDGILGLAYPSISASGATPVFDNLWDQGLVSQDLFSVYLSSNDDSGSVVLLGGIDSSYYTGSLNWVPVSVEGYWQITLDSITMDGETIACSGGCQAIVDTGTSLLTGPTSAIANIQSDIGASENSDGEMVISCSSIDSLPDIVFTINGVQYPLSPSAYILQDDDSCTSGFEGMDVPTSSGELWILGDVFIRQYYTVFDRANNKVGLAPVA

The target of assay [2] is T1, Pepsin A. The experiment in a line: Tested for time dependent inhibition constant against porcine pepsin. The gist of the method: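 Porcine pepsin with synthetic heptapeptide substrate Phe-Gly-His-Phe(NO2)-Phe-Ala-Phe-OMe (Km 4.0 × 10^-5 M), followed spectrophotometrically. Enzyme preincubated with inhibitor for 10 min, and the reaction started by adding substrate. Velocities taken at apparent steady state. Inhibitor solutions generally contained 1% methanol v/v, and 10% for poorly soluble ones. IC50 converted to Ki by the Cha equation, correcting for total enzyme and S/Km.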

Structures are written as SMILES. Non-standard residues stand in square brackets, D forms with d. Residues, ends and D or L forms follow the SMILES beside them. *: point of attachment. Sta = CC(C)C[C@H](N)[C@@H](O)CC(=O)O; Isovaleryl = CC(C)CC(=O)*

`COC(=O)CNC(=O)C(C)NC(=O)CC(O)C(CC(C)C)NC(=O)C(NC(=O)CC(C)C)C(C)C` (stereo unspecified) yielded a Ki on Pepsin A [1] of 68 nM.
In turn, `CC(C)CCNC(=O)C(CC(C)C)NC(=O)CC(O)C(CC(C)C)NC(=O)C(NC(=O)CC(C)C)C(C)C` (stereo unspecified) returned a Ki at Pepsin A [2] of 4.6 nM.
Still for that read-out and setting: under `CC(C)CCNC(=O)C(C)NC(=O)CC(O)C(CC(C)C)NC(=O)C(C)NC(=O)CC(C)C` (stereo unspecified) stands 30 nM.
`CC(C)CCNC(=O)C(C)NC(=O)CC(O)C(CC(C)C)NC(=O)C(NC(=O)CC(C)C)C(C)C` (stereo unspecified) showed a Ki at Pepsin A [2] of 3 nM.
The compound `CCOC(=O)C[C@H](O)[C@H](CC(C)C)NC(=O)[C@@H](NC(=O)[C@@H](NC(=O)CC(C)C)C(C)C)C(C)C` (Isovaleryl-Val-Val-[Sta]-OEt) returned a Ki on Pepsin A [1] of 10 nM.
Take `COC(=O)[C@H](C)NC(=O)C[C@H](O)[C@H](CC(C)C)NC(=O)[C@@H](NC(=O)[C@@H](NC(=O)CC(C)C)C(C)C)C(C)C` (Isovaleryl-VV[Sta]A-OMe): at Pepsin A [2], the Ki was 3.5 nM.
For `CC(C)CC(=O)NC(C(=O)NC(CC(C)C)C(O)CC(=O)NC(C)C(=O)NC(C)C)C(C)C` (stereo unspecified), the Ki on Pepsin A [2] turned out to be 20 nM.
Regarding `COC(=O)C(CC(C)C)NC(=O)C(C)NC(=O)CC(O)C(CC(C)C)NC(=O)C(NC(=O)CC(C)C)C(C)C` (stereo unspecified), on Pepsin A [2], the Ki amounted to 1.1 nM.
`CNC(=O)C(C)NC(=O)CC(O)C(CC(C)C)NC(=O)C(NC(=O)CC(C)C)C(C)C` (stereo unspecified): the Ki on Pepsin A [1] worked out at 140 nM.
Still for that read-out and setting: the value for `CC(C)CCNC(=O)CNC(=O)CC(O)C(CC(C)C)NC(=O)C(NC(=O)CC(C)C)C(C)C` (stereo unspecified) was 56 nM; that for `CC(C)CCNC(=O)C(C)NC(=O)CC(O)C(CC(C)C)NC(=O)C(CC(C)C)NC(=O)CC(C)C` (stereo unspecified) was 13 nM; that for `CC(C)CC(=O)NC(C(=O)NC(CC(C)C)C(O)CC(=O)NC(C)C)C(C)C` (stereo unspecified) was 300 nM.
On Pepsin A [1], `CCOC(=O)CC(O)C(CC(C)C)NC(=O)C(NC(=O)CC(C)C)C(C)C` (stereo unspecified) displayed a Ki of 800 nM.
`CC(C)CCNC(=O)C(C)NC(=O)CC(O)C(CC(C)C)NC(=O)CNC(=O)CC(C)C` (stereo unspecified) registered a Ki on Pepsin A [1] of 100 nM.
At Pepsin A [2], `COC(=O)C(Cc1ccccc1)NC(=O)C(C)NC(=O)CC(O)C(CC(C)C)NC(=O)C(NC(=O)CC(C)C)C(C)C` (stereo unspecified) returned a Ki of 1.5 nM.
With `COC(=O)C(C)NC(=O)CC(O)C(CC(C)C)NC(=O)C(NC(=O)CC(C)C)C(C)C` (stereo unspecified), at Pepsin A [1], the Ki is 600 nM.
